# The campaign covered roughly 190,000 compounds. Fewer than 10 were called active.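 The calls were made as follows: active = over 50% inhibition of intestinal alkaline phosphatase at 20 µM in the single-dose screen; inactive = the rest.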 A selection follows.
# Tested on: alkaline phosphatase, intestinal [Bos taurus]
# Experiment: bovine intestinal alkaline phosphatase inhibitors, primary screen, selectivity assay for TNAP inhibitor project, biochemical, bovine IAP, CDP-star luminescence (AID 1019)
# Settings: purified bovine IAP, 30 min, at 20 µM, stronger effect = higher value
# Procedure, shortened: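 Incubation: 30 min reaction at room temperature / Material: purified bovine intestinal alkaline phosphatase (IAP) enzyme / Input: enzyme at 1/65,000,000 dilution / Dosing: 20 µM single dose / Signal: CDP-star luminescence signal / Reagent: CDP-star chemiluminescent phosphatase substrate, 30 µM final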
row,Structure (SMILES),inhibition
1,Cn1cccc1C(C#N)c1ccccc1C#N (stereo not given),-10.8% (inactive)
2,Cc1ccc(NC(=S)N(Cc2ccco2)C(C)c2cccs2)cc1 (stereo not given),34.5% (inactive)
3,NC1=C([N+](=O)[O-])C(c2ccccc2)C2=C(CCCC2=O)O1 (stereo not given),3.7% (inactive)
4,COc1ccccc1Oc1ccc(N/C=C2/CCCC2=O)cc1,20.1% (inactive)
5,CC(=O)Nc1nc(N(C)C)nc(N(C)C)n1,4.4% (inactive)
6,CC(=O)c1ccc(N=C2SCCCN2C(=O)C2CCCCC2)cc1,24.2% (inactive)
7,COc1ccccc1N1CCN(CC(=O)NCCc2ccc(S(N)(=O)=O)cc2)CC1,-0.9% (inactive)
8,Oc1ccc(/C=N/Nc2ccc(C(F)(F)F)cn2)cc1O,-26.9% (inactive)
9,COc1ccc(OC)c(C2C3=C(N=c4s/c(=C\c5cccc(O)c5)c(=O)n42)c2ccccc2CC3)c1 (stereo not given),0.5% (inactive)
10,COc1ccc(NC(=O)C(C)SCc2ccccc2)cc1 (stereo not given),-24.1% (inactive)
11,CN(c1ccccc1)S(=O)(=O)c1ccc(Cl)c(C(=O)OCC(=O)N2CCOCC2)c1,0.4% (inactive)
12,CC(NCc1nc2ccccc2n1C)C12CC3CC(CC(C3)C1)C2 (stereo not given),1% (inactive)
13,CCN(CC)S(=O)(=O)c1cc([N+](=O)[O-])ccc1N=Nc1c(O)n(C)c2ccccc12,-5.1% (inactive)
14,Cc1cccc(CN2CCN(Cc3cnn(-c4ccccc4F)c3)CC2CCO)n1 (stereo not given),-15.4% (inactive)
15,O=[N+]([O-])c1ccccc1N/N=C1\CCc2ccccc21,14.9% (inactive)
16,CCc1ccc(C(=O)OCC(=O)Nc2cccc(S(=O)(=O)NC3=NCCCCC3)c2)cc1,7.2% (inactive)
17,O=C(COC(=O)c1cc(-c2cccs2)nn1-c1ccccc1)Nc1cc([N+](=O)[O-])ccc1Cl,-4.8% (inactive)
18,Cc1ccc(C2=NN(C(=O)COc3ncnc4ccccc34)C(c3ccco3)C2)cc1 (stereo not given),-8.2% (inactive)
19,COC(=O)c1cc(NC(=O)c2cccnc2)ccc1N1CCOCC1,0.2% (inactive)
20,COc1ccc(S(=O)(=O)NC(C)C)cc1C(=O)NC1CCCCC1,7.7% (inactive)
21,COc1ccccc1NC(=O)C[n+]1ccccc1,5.8% (inactive)
22,Cc1cc(/C=C2/SC(=O)N(CC(=O)N3CCCC3)C2=O)ccc1N1CCOCC1,2.3% (inactive)
23,COc1ccc(CCNC(=O)Cn2c(=O)n(CC3CCCO3)c(=O)c3ccccc32)cc1OC (stereo not given),-3.9% (inactive)
24,N#C/C(=C\C1=C(N2CCOCC2)C(=C\c2ccccc2)/CC1)C(=O)Nc1ccccc1F,5.9% (inactive)
25,CC1CN/C(=C\C(=O)c2ccc(Br)cc2)C(=O)N1 (stereo not given),12.9% (inactive)

# Source: PubChem BioAssay AID1019 (Sanford-Burnham Center for Chemical Genomics, 2008)
